Ki and IC50 data for 3 compounds are collected here from BindingDB's records for doi:10.1021/jm9003297 (University of Bonn, 2009).

One test has as its target P2Y purinoceptor 12 (Homo sapiens, UniProt Q9H244). Nature of the test: Displacement of [3H]PSB0413 from human platelet P2Y12 receptor. An outline of the steps: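 Membranes from outdated human blood-bank platelets (4-5 days post-donation), washed, centrifuged, homogenized, stored at -80 °C. 100 µg protein incubated with 5 nM [³H]PSB-0413 in 50 mM Tris-HCl pH 7.4 for 1 h at rt, then filtered over GF/B. Nonspecific binding with 1 mM ADP. Screen at 10 µM. Ki from curves of 6-7 concentrations over 3 log units. At least three experiments in triplicate.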
(In general: Loss of bound radioactivity is the signal in a displacement assay; it reports binding, not function.)

A short description of test [1]: Displacement of [3H]DPCPX from human adenosine A1 receptor expressed in CHO cells assessed as ratio of IC50 in presence of GTP to absence of GTP by GTP shift assay.

Chain of P2Y purinoceptor 12 (Q9H244 whole entry): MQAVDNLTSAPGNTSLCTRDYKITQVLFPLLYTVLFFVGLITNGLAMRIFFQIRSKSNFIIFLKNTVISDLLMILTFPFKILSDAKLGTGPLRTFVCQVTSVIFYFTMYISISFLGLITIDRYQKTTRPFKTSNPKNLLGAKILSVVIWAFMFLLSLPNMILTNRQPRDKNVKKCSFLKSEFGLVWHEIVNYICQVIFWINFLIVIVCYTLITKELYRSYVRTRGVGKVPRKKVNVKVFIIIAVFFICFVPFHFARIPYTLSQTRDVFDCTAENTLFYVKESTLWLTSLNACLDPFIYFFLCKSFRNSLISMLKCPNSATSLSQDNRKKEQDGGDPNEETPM

The Ki is the equilibrium dissociation constant of an inhibitor or competing ligand from its target. Higher therefore signals lower affinity. On to `CN(C)[C@@H]1C(=O)C(C(N)=O)C(=O)[C@@]2(O)C(=O)C3C(=O)c4c(O)ccc(Cl)c4[C@@](C)(O)[C@H]3C[C@@H]12` (stereo partly drawn), for which, at P2Y purinoceptor 12, the Ki was more than 10 µM. Regarding `CN(C)[C@@H]1C(=O)C(C(N)=O)C(=O)[C@@]2(O)C(=O)C3C(=O)c4c(O)cccc4[C@@](C)(O)[C@H]3C[C@@H]12` (stereo partly drawn) [Achromycin], on P2Y purinoceptor 12, the Ki is more than 10 µM. A word on the IC50: it is the concentration at which inhibition is half-maximal. For `Nc1c(S(=O)(=O)O)cc(Nc2ccc(Nc3ncccn3)c(S(=O)(=O)O)c2)c2c1C(=O)c1ccccc1C2=O` [Disodium 1-amino-4-[4-([1,3]diazine-2-ylamino)-3-sulfophenylamino]-9,10-dioxo-9,10-dihydroanthracene-2-sulfonate], the 50% inhibitory concentration (IC50) in test [1] was found to be 0.76 µM.
